Published values pooled from the literature.
Each line is one published result; the experiments were not run side by side.
Cell line: MV4-11
Observed: cell growth or viability

SMILES	method	time	quantity	result
Cc1n[nH]c2ccc3nc(-c4ccc(C(=O)NCCN(C)C)nc4)c4c(c3c12)CCCCC4	resazurin	72 h	GI50	181 nM
c1cc(N2CCCCC2)ccc1Nc1cc2ncc(OCC3CCNCC3)nc2cc1-c1ccc(N2CCCCC2)cc1	XTT	7 days	EC50	3000 nM
CC(C)Cc1ccc([C@H](C)C(=O)O)cc1	MTT	72 h	IC50	277000 nM
c1cc(N2CCCC2)ccc1-c1cc2ncc(OCC3CCNCC3)nc2cc1-c1ccc(N2CCCC2)cc1	XTT	7 days	EC50	1900 nM
O=C(NO)c1ccc(Cn2cnc3c(Nc4ccc(Br)cc4F)ncnc32)cc1	MTT	72 h	IC50	770 nM
Cc1n[nH]c2ccc3nc(-c4ccc(C(=O)N(C)CCN(C)C)cc4)c4c(c3c12)CCC(C)(C)C4	resazurin	72 h	GI50	258 nM
c1ccc(Oc2ccc(Nc3ccc4ncc(OCC5CCNCC5)nc4c3)cc2)cc1	XTT	7 days	EC50	880 nM
Cc1n[nH]c2ccc3nc(-c4ccc(C(=O)NCCN(C)C)cc4)c4c(c3c12)CCC(C)(C)C4	resazurin	72 h	GI50	223 nM
Nc1ccccc1NC(=O)c1ccc(Cn2cnc3c(Nc4ccc(Cl)cc4)ncnc32)cc1	MTT	72 h	IC50	590 nM
O=C(NCCN1CCCC1)c1ccc(-c2nc3ccc4[nH]ncc4c3c3c2CCCC3)c(F)c1	resazurin	72 h	GI50	208 nM
O=C(NO)c1ccc(Cn2cnc3c(Nc4ccc(Cl)cc4)ncnc32)cc1	MTT	72 h	IC50	60 nM
Cc1cc2c(C(N)=O)cccc2n1-c1nc2c(c(NCc3ccccc3)n1)CCCN2	–	72 h	IC50	300 nM
CN(C)CCN(C)C(=O)c1ccc(-c2nc3ccc4[nH]ncc4c3c3c2CC(C)(C)CC3)cc1	resazurin	72 h	GI50	1900 nM
COc1ccc(Nc2ncnc3c2ncn3Cc2ccc(C(=O)NO)cc2)cc1	MTT	72 h	IC50	580 nM
c1cc(-c2cc3ncc(OCC4CCNCC4)nc3cc2-c2cccc(N3CCCCC3)c2)cc(N2CCCCC2)c1	XTT	7 days	EC50	1400 nM
